Results reported in ChEMBL document CHEMBL3612059, “Synthesis of 1,2-benzisoxazole tethered 1,2,3-triazoles that exhibit anticancer activity in acute myeloid leukemia cell lines by inhibiting histone deacetylases, and inducing p21 and tubulin acetylation” (Bioorg Med Chem, 2015).
Active and inactive are the calls of the source. The calls are words filed in the database; no cut-off is given here.

Key:
MOLM-14 [1] = test: Induction of apoptosis in human MOLM14 cells assessed as necrotic cells at 5 uM after 72 hrs by Annexin V-FITC/propidium iodide staining-based flow cytometric analysis (reference value: 1%); assay type: functional
How it was run: (§1)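 100,000 cells per well treated with 2.5, 5.0 or 10 μM for 72 h. Washed in ice-cold Ca/Mg-free PBS, resuspended in 100 μl binding buffer, stained with 5 μl PI plus 3 μl annexin V-FITC for 15 min in the dark, then read immediately by flow cytometry. Quadrants scored as live, early apoptotic, late apoptotic and necrotic.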

MOLM-14 [2] = test: Induction of apoptosis in human MOLM14 cells assessed as necrotic cells at 10 uM after 72 hrs by Annexin V-FITC/propidium iodide staining-based flow cytometric analysis (reference value: 1%); assay type: functional; how it was run: as §1
MV4-11 [3] = test: Induction of apoptosis in human MV4-11 cells assessed as early apoptotic cells at 2.5 uM after 72 hrs by Annexin V-FITC/propidium iodide staining-based flow cytometric analysis (reference value: 7%); assay type: functional; how it was run: as §1
MV4-11 [4] = test: Induction of apoptosis in human MV4-11 cells assessed as early apoptotic cells at 10 uM after 72 hrs by Annexin V-FITC/propidium iodide staining-based flow cytometric analysis (reference value: 7%); assay type: functional; how it was run: as §1
[5] = target: T1, Protein deacetylase HDAC6 (Homo sapiens) (UniProt Q9UBN7); test: Inhibition of HDAC6 in human MV4-11 cells assessed as increase in acetylation of tubulin at lysine 40 by Western blot analysis; assay type: cell-based
T1 sequence (whole entry): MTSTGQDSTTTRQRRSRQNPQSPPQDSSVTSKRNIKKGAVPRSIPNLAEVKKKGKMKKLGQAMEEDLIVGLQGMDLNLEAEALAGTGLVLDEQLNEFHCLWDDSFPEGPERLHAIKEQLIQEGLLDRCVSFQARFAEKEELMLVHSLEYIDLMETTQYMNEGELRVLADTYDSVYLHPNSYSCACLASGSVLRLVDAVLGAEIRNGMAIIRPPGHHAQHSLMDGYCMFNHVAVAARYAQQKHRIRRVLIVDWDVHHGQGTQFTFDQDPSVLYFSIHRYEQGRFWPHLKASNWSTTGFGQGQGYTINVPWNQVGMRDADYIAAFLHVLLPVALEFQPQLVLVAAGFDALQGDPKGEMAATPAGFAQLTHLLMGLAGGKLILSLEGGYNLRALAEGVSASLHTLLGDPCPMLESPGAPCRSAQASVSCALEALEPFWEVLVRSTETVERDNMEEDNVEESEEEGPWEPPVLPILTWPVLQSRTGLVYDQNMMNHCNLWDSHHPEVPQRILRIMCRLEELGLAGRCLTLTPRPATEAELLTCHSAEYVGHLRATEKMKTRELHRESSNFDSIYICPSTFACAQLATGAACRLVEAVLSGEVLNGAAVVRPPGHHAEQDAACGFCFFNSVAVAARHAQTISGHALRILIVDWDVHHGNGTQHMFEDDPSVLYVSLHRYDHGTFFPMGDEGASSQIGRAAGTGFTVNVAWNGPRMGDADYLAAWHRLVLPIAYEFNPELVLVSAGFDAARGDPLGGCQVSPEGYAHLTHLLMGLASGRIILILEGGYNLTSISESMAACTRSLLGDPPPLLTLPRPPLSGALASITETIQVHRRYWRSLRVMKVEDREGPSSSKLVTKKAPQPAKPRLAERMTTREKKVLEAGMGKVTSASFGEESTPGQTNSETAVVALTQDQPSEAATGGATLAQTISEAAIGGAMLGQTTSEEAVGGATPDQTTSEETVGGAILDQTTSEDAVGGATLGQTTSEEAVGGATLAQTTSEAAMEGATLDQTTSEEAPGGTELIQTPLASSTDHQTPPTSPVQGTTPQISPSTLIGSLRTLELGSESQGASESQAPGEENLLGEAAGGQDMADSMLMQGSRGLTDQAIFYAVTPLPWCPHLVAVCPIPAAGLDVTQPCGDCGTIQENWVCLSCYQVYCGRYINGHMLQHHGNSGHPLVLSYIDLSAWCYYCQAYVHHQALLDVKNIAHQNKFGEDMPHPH

MV4-11 [6] = test: Upregulation of p21 protein expression in human MV4-11 cells by Western blot analysis; assay type: functional, cell-based
[7] = target: Histone deacetylase (Homo sapiens) (UniProt Q13547+O15379+Q9UBN7+Q92769+Q9UQL6+Q8WUI4+Q9BY41+Q96DB2+P56524+Q9UKV0+Q969S8); test: Inhibition of HDAC in human MV4-11 cells assessed as increase in acetylation of histone H3 by Western blot analysis; assay type: cell-based
How it was run: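 MV4-11 cells were treated and histones acid-extracted: Triton buffer, then NaCl buffer, 0.24 M H2SO4 on ice for 2 h, acetone precipitation overnight, Bradford quantitation. Histones (0.5 µg) were run on 4-20 % gradient gels, blotted to PVDF, blocked in 5 % milk and probed overnight at 4 °C with anti-acetyl-histone H3 (1:1000). HRP secondary, ECL detection, total histone H3 as loading control.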

MV4-11 [8] = test: Cell cycle arrest in human MV4-11 cells assessed as accumulation at G2/M phase after 72 hrs by propidium iodide staining-based flow cytometric analysis; assay type: functional
How it was run: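 Cells in RPMI with 10 % FBS at 37 °C, 5 % CO₂; treated up to 72 h, washed in cold PBS, fixed in -20 °C-precooled 70 % ethanol at 4 °C. Stained with 50 µg/ml PI, 1 % Triton X-100 and 20 µg/ml RNase A in PBS, 30 min, 37 °C, dark. Cell-cycle phases read by flow cytometry; three independent experiments, mean ± SD.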

MOLM-13 (Homo sapiens) [9] = test: Cytotoxicity against human MOLM13 cells assessed as cell viability at 0.25 to 5 uM by MTT assay
MOLM-13 (Homo sapiens) [10] = test: Induction of apoptosis in human MOLM13 cells after 72 hrs by Annexin V-FITC/propidium iodide staining-based flow cytometric analysis
MOLM-13 (Homo sapiens) [11] = test: Cell cycle arrest in human MOLM13 cells assessed as accumulation at G2/M phase after 72 hrs by propidium iodide staining-based flow cytometric analysis
MOLM-13 (Homo sapiens) [12] = test: Induction of apoptosis in human MOLM13 cells assessed as necrotic cells at 10 uM after 72 hrs by Annexin V-FITC/propidium iodide staining-based flow cytometric analysis (reference value: 3%)
MOLM-13 (Homo sapiens) [13] = test: Induction of apoptosis in human MOLM13 cells assessed as late apoptotic cells at 5 uM after 72 hrs by Annexin V-FITC/propidium iodide staining-based flow cytometric analysis (reference value: 7%)
MOLM-13 (Homo sapiens) [14] = test: Induction of apoptosis in human MOLM13 cells assessed as early apoptotic cells at 5 uM after 72 hrs by Annexin V-FITC/propidium iodide staining-based flow cytometric analysis (reference value: 11%)

Question: Which results are given for `c1ccc(Oc2ccc(-c3cn(-c4noc5ccccc45)nn3)cc2)cc1`?
Answer: Activity (MOLM-14 [1]): 7%; Activity (MOLM-14 [2]): 10%; Activity (MV4-11 [3]): 9%; Activity (MV4-11 [4]): 20%; inhibition [5]: Active; Activity (MV4-11 [6]): Active; inhibition [7]: Active; Activity (MV4-11 [8]): Active; Activity (MOLM-13 (Homo sapiens) [9]): Dose-dependent effect; Activity (MOLM-13 (Homo sapiens) [10]): Dose-dependent effect; Activity (MOLM-13 (Homo sapiens) [11]): Active; Activity (MOLM-13 (Homo sapiens) [12]): 18%; Activity (MOLM-13 (Homo sapiens) [13]): 26%; Activity (MOLM-13 (Homo sapiens) [14]): 19%
